Measurements published in ChEMBL document CHEMBL1124084, “Studies on scavengers of active oxygen species. 1. Synthesis and biological activity of 2-O-alkylascorbic acids” (J Med Chem, 1988).
The source made the active and inactive calls. The rule behind the calls is not given here.

Columns and labels:
Rattus norvegicus [1] = organism: Rattus norvegicus; test: Antilipid peroxidation was measured at 10e-5 M concentration.; assay type: functional
Procedure, shortened: (§1)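 Rat brain lipid peroxidation: brains from male SD rats (12 weeks old), exsanguinated under pentobarbital anaesthesia, homogenized to 5% in phosphate buffer pH 7.4. Homogenate incubated with test drug at 37 °C for 1 h. Lipid peroxide quantified by the thiobarbituric acid method.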

Rattus norvegicus [2] = test: Effect of AOS scavenger on ventricular fibrillation (VF),arrhythmias induced by ischemia-reperfusion in anesthetized rat, duration at 10 mg/kg; assay type: functional, Cardiac ventricle
Rattus norvegicus [3] = test: Effect of AOS scavenger on premeture ventricular complexes PVCs, arrhythmias induced by ischemia-reperfusion in anesthetized rat, duration at 10 mg/kg; assay type: functional, Cardiac ventricle
[4] = Reducing activity determined by the use of stable radical alpha,alpha-di-phenyl-beta-picrylhydrazyl (DPPH); parameters: concentration or dose not given beside the values
Rattus norvegicus [5] = test: Effect of AOS scavenger on ventricular fibrillation (VF),arrhythmias induced by ischemia-reperfusion in anesthetized rat, incidence at 10 mg/kg; 3/6; assay type: functional, Cardiac ventricle
Rattus norvegicus [6] = test: Effect of AOS scavenger on ventricular tachycardia (VT),arrhythmias induced by ischemia-reperfusion in anesthetized rat, duration at 10 mg/kg; assay type: functional, Cardiac ventricle
Rattus norvegicus [7] = test: Effect of AOS scavenger on ventricular tachycardia (VT),arrhythmias induced by ischemia-reperfusion in anesthetized rat, incidence at 10 mg/kg
Rattus norvegicus [8] = test: Effect of AOS scavenger on ventricular tachycardia (VT), arrhythmias induced by ischemia-reperfusion in anesthetized rat, frequency, times at 10 mg/kg; assay type: functional, Cardiac ventricle
Rattus norvegicus [9] = test: Effect of AOS scavenger on ventricular fibrillation (VF), arrhythmias induced by ischemia-reperfusion in anesthetized rat, frequency, times at 10 mg/kg; assay type: functional, Cardiac ventricle
Rattus norvegicus [10] = organism: Rattus norvegicus; test: Inhibition of lipid peroxidation was determined with rat brain tissue homogenates; assay type: functional
Procedure, shortened: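 Brains excised from male SD rats (12 weeks), exsanguinated under pentobarbital anesthesia; 5% homogenate in phosphate buffer pH 7.4 incubated with test drug 1 h at 37 °C; lipid peroxide quantified by thiobarbituric acid method.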

Rattus norvegicus [11] = test: Effect of AOS scavenger on ventricular tachycardia (VT), arrhythmias induced by ischemia-reperfusion in anesthetized rat at requency, times 10 mg/kg; assay type: functional, Cardiac ventricle
Rattus norvegicus [12] = test: Effect of AOS scavenger on ventricular fibrillation (VF),arrhythmias induced by ischemia-reperfusion in anesthetized rat, incidence at 10 mg/kg; 2/7; assay type: functional, Cardiac ventricle
Rattus norvegicus [13] = organism: Rattus norvegicus; test: Antilipid peroxidation was determined; assay type: functional; procedure, shortened: as §1
Rattus norvegicus [14] = test: Effect of AOS scavenger on ventricular fibrillation (VF),arrhythmias induced by ischemia-reperfusion in anesthetized rat, incidence at 10 mg/kg; 4/7; assay type: functional, Cardiac ventricle
Rattus norvegicus [15] = test: Effect of AOS scavenger on ventricular fibrillation (VF),arrhythmias induced by ischemia-reperfusion in anesthetized rat, duration at 10 mg/kg
Rattus norvegicus [16] = test: Effect of AOS scavenger on ventricular fibrillation (VF),arrhythmias induced by ischemia-reperfusion in anesthetized rat, frequency at 10 mg/kg
Rattus norvegicus [17] = test: Effect of AOS scavenger on ventricular tachycardia (VT),arrhythmias induced by ischemia-reperfusion in anesthetized rat, frequency, times at 10 mg/kg; assay type: functional, Cardiac ventricle
Rattus norvegicus [18] = test: Effect of AOS scavenger on ventricular tachycardia (VT),arrhythmias induced by ischemia-reperfusion in anesthetized rat, incidence at 10 mg/kg; 6/7; assay type: functional, Cardiac ventricle
Rattus norvegicus [19] = test: Effect of AOS scavenger on ventricular tachycardia (VT),arrhythmias induced by ischemia-reperfusion in anesthetized rat, incidence at 10 mg/kg; 8/8; assay type: functional, Cardiac ventricle
Rattus norvegicus [20] = organism: Rattus norvegicus; test: Antilipid peroxidation was determined; No effect; assay type: functional; procedure, shortened: as §1
Rattus norvegicus [21] = test: Effect of AOS scavenger on ventricular tachycardia (VT),arrhythmias induced by ischemia-reperfusion in anesthetized rat duration at 10 mg/kg; assay type: functional, Cardiac ventricle
Rattus norvegicus [22] = test: Effect of AOS scavenger on ventricular fibrillation (VF),arrhythmias induced by ischemia-reperfusion in anesthetized rat; incidence at 10 mg/kg 7/8; assay type: functional, Cardiac ventricle

SMILES | Duration (Rattus norvegicus [2]) | PVCs (Rattus norvegicus [3]) | Reducing activity [4] | Duration (Rattus norvegicus [6]) | Frequency (Rattus norvegicus [8]) | Frequency (Rattus norvegicus [9]) | Activity (Rattus norvegicus [3]) | IC50 (Rattus norvegicus [10]) | Antilipid peroxidation (Rattus norvegicus [13]) | other results
CCCCCCCCCCCCCCCCCCOC1=C(O)C(=O)OC1C(O)CO (configuration not stated) | <1.9 s | 3.9 | 94.5% | <4 s | 2.3 | <0.8 | – | – | – | Antilipid peroxidation (Rattus norvegicus [1]): 34.5%; Incidence (Rattus norvegicus [5]): 3 N; Incidence (Rattus norvegicus [7]): 4 N
CCCCCCCCCCCCCCOC1=C(O)OC(C(O)CO)C1=O (configuration not stated) | 10.1 s | – | 95.4% | 12.9 s | – | <0.6 | <3.5 min | 7.4 µM | 54.8% | Frequency (Rattus norvegicus [11]): <2.6; Incidence (Rattus norvegicus [12]): 2 N
CCCCCCCCCCCCCCCOC1=C(O)OC(C(O)CO)C1=O (configuration not stated) | – | – | 95.4% | 11.9 s | – | – | <4.3 min | 5.6 µM | 67.4% | Incidence (Rattus norvegicus [14]): 4 N; Duration (Rattus norvegicus [15]): <3 s; Frequency (Rattus norvegicus [16]): <0.9; Frequency (Rattus norvegicus [17]): 5; Incidence (Rattus norvegicus [18]): 6 N
O=C1C(OCc2ccccc2)=C(O)OC1C(O)CO (configuration not stated) | 79.9 s | 26.9 PVCs/min | 93% | – | 3.9 | 2.5 | – | – | – | Incidence (Rattus norvegicus [19]): 8 N; Antilipid peroxidation (Rattus norvegicus [20]): inactive; Duration (Rattus norvegicus [21]): <4.9 s; Incidence (Rattus norvegicus [22]): 7 N
